Experiment [1] has as its target T1, BetP (Corynebacterium glutamicum, UniProt P54582, G153D).
T1 sequence (P54582 1-595 G153D): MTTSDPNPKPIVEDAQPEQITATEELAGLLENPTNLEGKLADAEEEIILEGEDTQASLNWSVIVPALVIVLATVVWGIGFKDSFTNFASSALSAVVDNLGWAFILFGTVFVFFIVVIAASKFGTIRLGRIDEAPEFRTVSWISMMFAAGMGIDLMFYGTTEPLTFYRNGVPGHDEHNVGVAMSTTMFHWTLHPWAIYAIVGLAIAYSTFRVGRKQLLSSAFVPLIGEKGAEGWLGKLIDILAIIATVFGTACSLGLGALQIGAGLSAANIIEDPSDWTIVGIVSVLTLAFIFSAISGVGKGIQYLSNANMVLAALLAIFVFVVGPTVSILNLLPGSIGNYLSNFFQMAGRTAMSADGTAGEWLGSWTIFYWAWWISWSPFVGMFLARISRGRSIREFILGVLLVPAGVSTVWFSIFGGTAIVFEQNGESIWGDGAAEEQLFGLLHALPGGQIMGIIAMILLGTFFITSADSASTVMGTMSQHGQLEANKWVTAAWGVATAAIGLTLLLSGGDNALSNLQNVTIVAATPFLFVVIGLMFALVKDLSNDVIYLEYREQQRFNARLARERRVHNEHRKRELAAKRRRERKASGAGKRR
The experiment can be described thus: tryptophan fluorescence titration, proteoliposomes. The format is binding. The method, boiled down:
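Strep-tagged BetP-G153D was expressed in E. coli, affinity-purified in DDM, and reconstituted into E. coli polar-lipid liposomes (lipid/protein 10:1 w/w, 250 mM KPi pH 7.5), used at 100 μg/ml protein. Substrate was 0.1–16 mM with 100 mM NaCl at pH 7.5, or 0.8–30 mM (pH 5.5) or 0.8–100 mM (pH 7.5) without NaCl. Excitation 295 nm; emission at 340 nm, eight readings averaged. Mean and SD were fitted for the binding constant.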

The target in experiment [2] is BetP (Corynebacterium glutamicum, UniProt P54582). Description: […]-betaine uptake in E. coli MKH13 expressing BetP. The class given is cell-based. As to conditions: 250 μM [14C]-betaine, NaCl titration, pH 7.5, 800 mOsmol/kg, 37 °C; labelled compound.
Chain of BetP (Corynebacterium glutamicum, UniProt P54582) (P54582 whole entry): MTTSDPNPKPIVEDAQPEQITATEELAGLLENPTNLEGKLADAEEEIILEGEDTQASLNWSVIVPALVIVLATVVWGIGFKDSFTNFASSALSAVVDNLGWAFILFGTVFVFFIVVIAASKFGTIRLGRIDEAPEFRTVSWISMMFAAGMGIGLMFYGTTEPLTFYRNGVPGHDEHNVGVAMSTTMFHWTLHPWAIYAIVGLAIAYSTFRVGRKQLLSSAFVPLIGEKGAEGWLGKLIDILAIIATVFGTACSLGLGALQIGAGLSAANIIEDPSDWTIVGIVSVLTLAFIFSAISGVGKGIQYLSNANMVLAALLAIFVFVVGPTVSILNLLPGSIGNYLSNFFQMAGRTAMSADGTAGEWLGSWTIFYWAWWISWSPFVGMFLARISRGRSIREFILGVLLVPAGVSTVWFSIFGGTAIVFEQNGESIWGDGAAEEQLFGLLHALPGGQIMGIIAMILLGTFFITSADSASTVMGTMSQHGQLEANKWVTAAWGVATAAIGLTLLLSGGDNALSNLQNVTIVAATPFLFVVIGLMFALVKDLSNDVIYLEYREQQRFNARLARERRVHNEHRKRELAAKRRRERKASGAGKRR

On to `C[N+](C)(C)CCO` [Choline], for which binding on BetP [1] was put at a Kd of 1150 ± 90 µM.
With `C[N+](C)(C)CC(=O)[O-]` [[14C]-betaine], the “[14C]-betaine uptake in E. coli MKH13 expressing BetP” value on BetP [2] is given as “cells expressing BetP WT or the mutant N309A”.

Values taken from publication PMC4745115 (Nature communications, 2014).
